Screens as filed in PubChem BioAssay.
TLR9-MyD88 inh: inhibitors of human TLR9-MyD88 binding; CHO BLA complementation TLR9-MyD88, CCF4 FRET ratio; inhibition, % at 4.98 µM; 340,000 compounds, 0.21% hits; Q9NR96+Q99836;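 active means inhibition above the mean over all tested compounds plus 3 SD, cut at about 21% in these data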;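 further: 0% = DMSO only wells and 100% = clavulanate BLA inhibitor control wells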
Beta2AR agonist: agonists of human beta-2 adrenergic receptor inducing internalization; 340,000 compounds, 0.43% hits; response, % (concentration not given with the values); Am2.2-beta2AR cells, FAP receptor internalization, flow cytometry;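 active means response above a set limit, near 3 SD of response in nonfluorescent compounds, cut at about 42% in these data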
Target sequence (P07550 whole entry, looked up): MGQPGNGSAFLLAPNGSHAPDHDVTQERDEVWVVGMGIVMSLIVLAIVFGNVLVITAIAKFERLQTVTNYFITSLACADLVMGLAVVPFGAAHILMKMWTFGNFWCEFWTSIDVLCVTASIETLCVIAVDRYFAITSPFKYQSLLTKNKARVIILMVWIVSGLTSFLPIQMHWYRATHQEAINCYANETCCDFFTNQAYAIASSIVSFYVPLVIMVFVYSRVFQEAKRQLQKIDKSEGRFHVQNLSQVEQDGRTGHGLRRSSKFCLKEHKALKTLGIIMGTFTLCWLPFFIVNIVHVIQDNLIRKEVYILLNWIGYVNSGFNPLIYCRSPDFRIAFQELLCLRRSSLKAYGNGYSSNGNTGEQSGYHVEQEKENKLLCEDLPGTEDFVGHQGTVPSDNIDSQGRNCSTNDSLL
NOD2 RIPK2 PPI: NOD2-RIPK2 protein interaction inhibition | 360,000 compounds, 0.38% hits | CHO BLA complementation NOD2-RIPK2, CCF4 ratio | inhibition, % at 4.98 µM; in the data active means inhibition above about 21%;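 further: 0% = vehicle only and 100% = reference blocker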
Dynein transport: blocks dynein driven cargo transport along microtubules | 3617.4 mouse cells, GR-EGFP nuclear translocation imaging; test concentration mostly 20 µM; stimulated with dexamethasone, 1 µM; stronger effect = lower value | z-score, hits read low | 220,000 compounds, 0.47% hits | AID 1381;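 active means plate z-score of nuclear minus cytoplasmic receptor signal below a set negative limit, without overly bright fluorescence or cell loss, cut at about -3.5 in these data, passing the limit was not always enough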;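 further: z-score of nuclear minus cytoplasmic ring GR-EGFP intensity difference per well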
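Buffer or medium: tet-free, stripped-serum medium; Also added: dexamethasone, 1.0 µM final; Technique: high-content fluorescence imaging after fixation; Times: 48 h induction, 1 h compound, 30 min dex at 37 °C; Read-out: per-cell GR-EGFP intensity, nucleus versus surrounding cytoplasmic ring, well-averaged.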
TLR4 MyD88 comp: TLR4-MyD88 interaction inhibition in cells. 200,000 compounds, 0.18% hits. inhibition, % at 8.4 µM. O00206+Q99836. AID 861. HeLa CL3-4 TLR4/MyD88 BLA complementation, FRET ratio; in the data active means inhibition above about 25%;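 further: 0% = vehicle and 100% = reference inhibitor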
ABHD5 PLIN5 PPI: inhibitors of human ABHD5-perilipin-5 interaction. Q00G26+Q8WTS1. Split G. princeps luciferase complementation, luminescence, 4 h. inhibition, % at 4 µM. 360,000 compounds, 0.78% hits;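 active means inhibition above the mean inhibition across every tested compound plus 3 SD, cut at about 22% in these data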;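 further: 0% = DMSO only wells and the 100% control is not disclosed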
Dynein confirm: dynein cargo transport inhibition, confirmation; shares compounds with Dynein transport; 3617.4 GR-EGFP nuclear translocation imaging, dexamethasone-induced; calls only at 20 µM; 1,000 compounds, 69% hits; AID 463116;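 active means inhibition of receptor movement into the nucleus at or above a set limit in both runs, with normal cell brightness and cell count; inconclusive means limit reached in only one run, brightness and count normal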;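 further: dexamethasone at 1 µM final in well for 30 min; nuclear minus cytoplasmic GR-EGFP mean intensity difference in channel 2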
An asterisk follows results filed as active. An excerpt weighted towards active compounds, which were near 1.6% of everything screened.

`C#CC(=O)N(c1ccc(OC)c(OC)c1)C(C(=O)NC1CCCC1)c1cccs1` (configuration not stated) gave TLR9-MyD88 inh 4, Beta2AR agonist 17, NOD2 RIPK2 PPI 4, Dynein transport -4.7*, TLR4 MyD88 comp 16, ABHD5 PLIN5 PPI 20 and Dynein confirm active.
ClC1=C(Cl)C(Cl)=C(Cl)C1=C/C=C/c1ccccc1 was read as TLR9-MyD88 inh -8, Beta2AR agonist 9, NOD2 RIPK2 PPI 2, Dynein transport -4.1*, ABHD5 PLIN5 PPI -7 and Dynein confirm inactive.
COc1cc2c(cc1OC)C(c1ccc(-c3ccc(Cl)cc3Cl)o1)=NCC2 was read as TLR9-MyD88 inh -1, Beta2AR agonist 17, NOD2 RIPK2 PPI 9, Dynein transport 0.55, TLR4 MyD88 comp -4 and ABHD5 PLIN5 PPI 5.
For Cc1cccc(C2=NC(C(F)(F)F)(C(F)(F)F)c3c(n(-c4ccc(F)cc4)c(=O)[nH]c3=O)N2)c1 the results were TLR9-MyD88 inh 0, Beta2AR agonist 5, NOD2 RIPK2 PPI -4, Dynein transport -3.7*, TLR4 MyD88 comp 9, ABHD5 PLIN5 PPI 5 and Dynein confirm inactive.
CC1(C(=O)NS(=O)(=O)c2cccc(Cl)c2)CCN1C(=O)Cc1ccc(-c2ccccc2)cc1 (configuration not stated) was read as NOD2 RIPK2 PPI 3 and ABHD5 PLIN5 PPI 7.
For Cc1ccccc1Nc1nc(-c2cccnc2)nc2ccccc12 the results were TLR9-MyD88 inh 3, Beta2AR agonist -8, NOD2 RIPK2 PPI -4, Dynein transport 0.27, TLR4 MyD88 comp -13 and ABHD5 PLIN5 PPI -4.
O=C(Cc1cccs1)Nc1nc(-c2ccc(F)c(F)c2)cs1 was read as TLR9-MyD88 inh -5, Beta2AR agonist 10, NOD2 RIPK2 PPI 2 and ABHD5 PLIN5 PPI -3.
Screening Cc1ccc(-c2nnc(Sc3nc4ccccc4o3)c3ccccc23)cc1 returned TLR9-MyD88 inh -8, Beta2AR agonist 36, NOD2 RIPK2 PPI 0, Dynein transport -4.1*, TLR4 MyD88 comp 6, ABHD5 PLIN5 PPI 6 and Dynein confirm active.
Screening COC(=O)c1cc(NC(=O)c2ccccc2)c(=O)oc1/C=C/Nc1ccc(Oc2ccccc2)cc1 returned TLR9-MyD88 inh 6, NOD2 RIPK2 PPI -2, Dynein transport -7.6, TLR4 MyD88 comp -12, ABHD5 PLIN5 PPI 8 and Dynein confirm inactive.
CCCN(CCC)C(=O)c1ccc2c(=O)n(Cc3ccco3)c(=S)[nH]c2c1 was read as TLR9-MyD88 inh 0, Beta2AR agonist -15, NOD2 RIPK2 PPI 7, Dynein transport -0.96, TLR4 MyD88 comp 1 and ABHD5 PLIN5 PPI 4.
For O=C(Cn1ncc(Cl)c(Cl)c1=O)N1CCOCC1 the results were Beta2AR agonist 6, NOD2 RIPK2 PPI 3, Dynein transport -4.2*, TLR4 MyD88 comp 17, ABHD5 PLIN5 PPI 2 and Dynein confirm active.
COc1ccc(CC(=O)Nc2cccc(-c3nnc(-c4cccc(C)c4)o3)c2)cc1OC was read as TLR9-MyD88 inh -3, Beta2AR agonist 17, NOD2 RIPK2 PPI -6, Dynein transport -0.03, TLR4 MyD88 comp -2 and ABHD5 PLIN5 PPI 0.
CCOC(=O)Nc1cccc2ccccc12 was read as TLR9-MyD88 inh 0, Beta2AR agonist 12, NOD2 RIPK2 PPI -21, Dynein transport -0.17, TLR4 MyD88 comp 16 and ABHD5 PLIN5 PPI -6.
O=C(Cn1ncc(Cl)c(Cl)c1=O)N1CCN(Cc2ccccc2)CC1 was read as TLR9-MyD88 inh 10, Beta2AR agonist 17, NOD2 RIPK2 PPI 18, Dynein transport -5*, TLR4 MyD88 comp 24, ABHD5 PLIN5 PPI 6 and Dynein confirm active.
`COCC(=O)Nc1ccc2c(c1)[C@@H]1C[C@H](CC(=O)OC)O[C@H](CO)[C@@H]1O2` gave TLR9-MyD88 inh 10, NOD2 RIPK2 PPI 3 and ABHD5 PLIN5 PPI 2.
For Cc1ccc2nc(/C(C#N)=C/c3ccc(-c4ccccc4C(=O)O)o3)[nH]c2c1 the results were TLR9-MyD88 inh 2, Beta2AR agonist 3, NOD2 RIPK2 PPI 10 and ABHD5 PLIN5 PPI -3.
For O=C(/C=C/c1ccc(O)c(O)c1)c1ccccc1O the results were TLR9-MyD88 inh 3, Beta2AR agonist 14, NOD2 RIPK2 PPI -12, Dynein transport -5.4*, ABHD5 PLIN5 PPI 10 and Dynein confirm active.
O=c1c(Cl)c(Cl)cnn1Cc1ccccc1Cl was read as Dynein transport -3.9*, TLR4 MyD88 comp 24 and Dynein confirm active.
`COC(=O)c1cc(=O)n(Cc2ccc(OC)c(OC)c2)c(=Nc2ccc(F)cc2)s1` gave TLR9-MyD88 inh -64, Beta2AR agonist 72*, NOD2 RIPK2 PPI -8, Dynein transport -4.3*, TLR4 MyD88 comp -7, ABHD5 PLIN5 PPI 3 and Dynein confirm active.
`COc1ccc(C2=Nc3ccccc3NC(=O)C2N(Cc2ccccc2)C(=O)C2=NNC(=O)CC2)cc1` (configuration not stated) gave NOD2 RIPK2 PPI -2 and ABHD5 PLIN5 PPI -4.
`Cn1cc(C(=O)CCl)c2ccccc21` gave TLR9-MyD88 inh 2, Beta2AR agonist 12, NOD2 RIPK2 PPI -1, Dynein transport -4.8*, TLR4 MyD88 comp 24, ABHD5 PLIN5 PPI 12 and Dynein confirm active.
For Cc1c(NC(=O)CSc2nnc(-c3ccncc3)n2C)c(=O)n(-c2ccccc2)n1C the results were TLR9-MyD88 inh -1, NOD2 RIPK2 PPI -3 and ABHD5 PLIN5 PPI -2.
Screening CN(C)CCCn1c2c(c(SCC(=O)Nc3nccs3)nc1=O)CCC2 returned TLR9-MyD88 inh 6, Beta2AR agonist -2, NOD2 RIPK2 PPI -5 and ABHD5 PLIN5 PPI -3.
For COc1ccccc1N1C(=O)C=C(Sc2nc(C)cc(C)n2)C1=O the results were Beta2AR agonist 7, NOD2 RIPK2 PPI -2, Dynein transport -4*, ABHD5 PLIN5 PPI 11 and Dynein confirm active.
`Cc1ccc(C(=O)Oc2oc(-c3ccco3)nc2C=Nc2ccc(Cl)cc2)cc1` gave TLR9-MyD88 inh 10, Beta2AR agonist 33, NOD2 RIPK2 PPI -13, Dynein transport -3.7*, TLR4 MyD88 comp 5, ABHD5 PLIN5 PPI -1 and Dynein confirm active.
Cn1nc([N+](=O)[O-])c(C(C#N)c2nc3ccccc3n2C)c(Cl)c1=O (configuration not stated) was read as TLR9-MyD88 inh -6, Beta2AR agonist 1, NOD2 RIPK2 PPI 10, Dynein transport -3.6*, TLR4 MyD88 comp 12, ABHD5 PLIN5 PPI 9 and Dynein confirm inactive.
Screening O[C@@H]1CN(CC2CCCCC2)[C@@H](c2ccccc2)C[C@H]1n1cc(-c2ccc(F)cc2)nn1 returned TLR9-MyD88 inh -6, NOD2 RIPK2 PPI 3 and ABHD5 PLIN5 PPI -14.
